{"source": "paper PMC13077713", "about": "(Journal of medicinal chemistry, 2025)", "key": {"[1]": {"target": "preassembled HBV capsids (Cp149 protein) (Hepatitis B virus genotype D subtype ayw, UniProt P03146)", "sequence (P03146 1-149)": "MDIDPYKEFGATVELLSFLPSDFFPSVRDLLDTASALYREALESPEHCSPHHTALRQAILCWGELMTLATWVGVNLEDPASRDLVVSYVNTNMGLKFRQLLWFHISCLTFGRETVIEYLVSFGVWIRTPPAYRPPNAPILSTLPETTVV", "settings": "20 μM CAM"}, "Cp149 dimers [2]": {"target": "T1, Cp149 dimers (Hepatitis B virus genotype D subtype ayw, UniProt P03146)", "T1 sequence (P03146 1-149)": "as above"}, "[3]": {"test_system": "human hepatocellular carcinoma (HepG2) cells", "assay": "Cytotoxicity, CellTiter 96 cell proliferation assay, HepG2 cells", "format": "cell-based", "settings": "read-out: Cytotoxicity, CC50 HepG2; HepG2 cells"}, "Cp149 dimers [4]": {"target": "T1, Cp149 dimers", "assay": "Cryo-electron microscopy classification of Cp149 capsids assembled with CAM", "format": "biochemical, Hepatitis B virus (HBV)", "settings": "90 μM, 30 μM subunits", "summary_of_the_method": "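Cp149 was expressed in E. coli BL21 and purified as capsids. These were dissociated with 3 M urea and taken to subunits by SEC. Assembly was triggered manually by mixing 30 μM (1 mg/ml) dimers in 1 mM DTT, 20 mM Tris-HCl pH 7.5 with 200 mM ammonium acetate, with or without 90 μM CAM (ρ = 3). Samples were concentrated 11-fold, imaged by cryo-EM, and particles 2D-classified.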"}, "[5]": {"test_system": "African green monkey kidney (Vero) cells", "assay": "Cytotoxicity, CellTiter 96 cell proliferation assay, Vero cells", "format": "cell-based", "settings": "read-out: Cytotoxicity, CC50 Vero; Vero cells"}, "[6]": {"test_system": "human T lymphoblast (CEM) cells", "assay": "Cytotoxicity, CellTiter 96 cell proliferation assay, CEM cells", "format": "cell-based", "settings": "read-out: Cytotoxicity, CC50 CEM; CEM cells"}, "[7]": {"test_system": "HBV-infected HepG2-NTCP cells", "format": "cell-based", "settings": "post-infection treatment"}, "Cp149 dimers [8]": {"target": "T1, Cp149 dimers", "assay": "Static SAXS of Cp149 capsid assembly in the presence of CAM", "format": "biochemical, Hepatitis B virus (HBV)", "settings": "ρ = 3, undiluted sample, 30 μM dimers; 1.54 cm^−1 without CAM"}, "[9]": {"test_system": "HBV DNA production in HepAD38 cells", "assay": "Anti-HBV activity", "format": "cell-based, Hepatitis B virus (HBV)"}, "[10]": {"test_system": "HBV-infected HepG2-NTCP cells", "format": "cell-based"}, "HBc in HepAD38 cells": {"test_system": "HBc in HepAD38 cells", "assay": "Confocal microscopy, nucleo-cytoplasmic distribution of HBc in HepAD38 cells", "format": "cell-based, Hepatitis B virus (HBV)", "settings": "increasing concentration, 72 h"}, "[11]": {"test_system": "human peripheral blood mononuclear (PBM) cells", "assay": "Cytotoxicity, CellTiter 96 cell proliferation assay, PBM cells", "format": "cell-based", "settings": "read-out: Cytotoxicity, CC50 PBM; PBM cells"}}, "note": "“And” between values parts separate entries of the source, which are not always exact repeats. Identical values can stand only once."}
{"smiles": "Cc1c(C(=O)C(=O)NCc2cn(CCCCCCCCCCCCCCn3cc(CNC(=O)C(=O)c4c(C)c(C(=O)Nc5ccc(F)c(F)c5)n(C)c4C)nn3)nn2)c(C)n(C)c1C(=O)Nc1ccc(F)c(F)c1", "note": "[Compound 6e, 4,4’-(2,2’-(((Tetradecane-1,14-diylbis(1H-1,2,3-triazole-1,4-diyl))bis(methylene))bis(azanediyl))bis(2-oxoacetyl))bis(N-(3,4-difluorophenyl)-1,3,5-trimethyl-1H-pyrrole-2-carboxamide)]", "values": [{"measurement": "Radius (DLS, table)", "setting": "[1]; 7.5 μM Cp149, 30 min, 1% DMSO control 24.6 ± 3.4", "value": "214 ± 61.3", "unit": "nM"}, {"measurement": "PD (polydispersity)", "setting": "[1]; 7.5 μM Cp149, 30 min, 1% DMSO control 32.3 ± 18.6", "value": "Multimodal distribution"}, {"measurement": "average particle radius (DLS, text)", "setting": "[1]; 1% DMSO control 24.6 nm", "value": 214, "unit": "nm"}, {"measurement": "Associated timescale of Rgw", "setting": "Cp149 dimers [2]", "value": "131 ± 21", "unit": "ms"}, {"measurement": "Associated timescale of 〈N〉w", "setting": "Cp149 dimers [2]", "value": "633 ± 77", "unit": "ms"}, {"measurement": "Rgw (mean radius of gyration, plateau)", "setting": "Cp149 dimers [2]", "value": "142 ± 0.3", "unit": "Å"}, {"measurement": "Subunit binding energies −Δg", "setting": "Cp149 dimers [2]", "value": 9.5, "unit": "kT"}, {"measurement": "〈N〉w∞ (mean aggregation number at equilibrium)", "setting": "Cp149 dimers [2]", "value": "126 and 126 ± 3"}, {"measurement": "CC50", "setting": "[3]", "value": "> 100", "unit": "µM"}, {"measurement": "capsids that displayed defects (single-particle analysis)", "setting": "Cp149 dimers [4]", "value": "approximately 45%"}, {"measurement": "CC50", "setting": "[5]", "value": "> 100", "unit": "µM"}, {"measurement": "CC50", "setting": "[6]", "value": "> 100", "unit": "µM"}, {"measurement": "fold more potent than GLP-26 at inhibiting HBV virion production", "setting": "[7]", "value": 10, "unit": "fold"}, {"measurement": "fold more potent than GLP-26 at inhibiting HBeAg biogenesis", "setting": "[7]", "value": 10, "unit": "fold"}, {"measurement": "SAXS intensity at zero angle I(0)", "setting": "Cp149 dimers [8]", "value": 1.32, "unit": "cm⁻¹"}, {"measurement": "times more potent than reference compound GLP-26", "setting": "[9]; HepAD38 EC50 vs GLP-26", "value": 80, "unit": "times"}, {"measurement": "EC50", "setting": "[9]; read-out: Anti-HBV activity EC50, HBV DNA production, HepAD38 cells", "value": 0.0001, "unit": "µM"}, {"measurement": "EC90", "setting": "[9]; read-out: Anti-HBV activity EC90, HBV DNA production, HepAD38 cells", "value": "0.009 ± 0.0002", "unit": "µM"}, {"measurement": "HBeAg EC50 compared to GLP-26 or GLS-4", "setting": "[10]", "value": "nearly eight-fold lower"}, {"measurement": "levels of HBc inside the nucleus", "setting": "HBc in HepAD38 cells", "value": "clear decrease in the levels of HBc inside the nucleus"}, {"measurement": "CC50", "setting": "[11]", "value": "> 100", "unit": "µM"}]}
